According to ChEMBL document CHEMBL1140540, “Investigating the antiproliferative activity of quinoline-5,8-diones and styrylquinolinecarboxylic acids on tumor cell lines” (Bioorg Med Chem Lett, 2007):

Tests used:
[1] = tested on: P388; assay: Antiproliferative activity against mouse P388 cells by MTT assay; assay type: functional, cell-based
Procedure, shortened: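 P388 cells in RPMI 1640 with 2 mM L-glutamine, 1.5 g/L NaHCO3, 4.5 g/L glucose, 1.0 mM pyruvate and 10% FBS, at 37 °C in 5% CO2. Plated 24 h before treatment, then exposed 72 h to varying concentrations. MTT 4 h at 37 °C, DMF/SDS lysis, OD570 after 24 h. IC50 from triplicates, 3–7 repeat experiments.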

[2] = Lipophilicity, log K of the compound; assay type: physicochemical; conditions: HPLC
Procedure, shortened: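 Hydrophobicity determined by HPLC.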

[3] = tested on: P388; assay: Antiproliferative activity against mouse P388 cells at 0.1 uM by MTT assay; assay type: functional
Procedure, shortened: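 P388 cells in RPMI 1640 with 2 mM L-glutamine, 1.5 g/L NaHCO3, 4.5 g/L glucose, 1.0 mM pyruvate and 10% FBS, at 37 °C in 5% CO2. Plated 24 h before treatment, then 72 h exposure at a single concentration. MTT readout: 4 h MTT, DMF/SDS lysis, OD570 after 24 h. Value expressed as percent inhibition of proliferation.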

[4] = tested on: SK-N-MC; assay: Antiproliferative activity against human SK-N-MC cells by MTT assay; assay type: functional, cell-based
Procedure, shortened: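 SK-N-MC cells in MEM with 10% (v/v) FBS, 1.0 mM sodium pyruvate, 1% non-essential amino acids, L-glutamine, penicillin/streptomycin and fungizone. Plated 24 h before dosing and exposed 72 h to varying concentrations. MTT added for 4 h at 37 °C, then DMF/SDS lysis, with OD570 read after 24 h. IC50 from triplicate wells, experiments repeated 3–7 times.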

| SMILES | IC50 [1] | log K [2] | inhibition at 0.1 µM [3] | IC50 [4] |
| --- | --- | --- | --- | --- |
| O=C(O)c1cccc2ccc(/C=C/c3ccccc3O)nc12 | 13.6 µM | 1.6787 | – | – |
| O=C(O)c1cccc2ccc(/C=C/c3ccc(Cl)cc3)nc12 | 15.3 µM | 1.8165 | – | – |
| CCCC(=O)NC1=CC(=O)c2ccc(C)nc2C1=O | 1.51 µM | – | – | – |
| CCC(=O)NC1=CC(=O)c2ccc(C)nc2C1=O | 1.43 µM | – | – | – |
| COc1ccc(/C=C/c2ccc3c([N+](=O)[O-])cc(C(=O)O)c(O)c3n2)cc1 | 148 µM | – | – | – |
| COc1ccc(/C=C/c2ccc3c(NC(C)=O)cc(NC(C)=O)c(OC(C)=O)c3n2)c(OC)c1 | – | – | 20% | – |
| Cc1ccc2c(n1)C(=O)C(N)=CC2=O | 10.3 µM | – | – | – |
| O=C(O)c1ccc(C(=O)O)c2nc(/C=C/c3ccccc3Br)ccc12 | 89.4 µM | 1.2062 | – | – |
| CC(=O)Nc1cc(NC(C)=O)c2ccc(/C=C/c3ccccc3Br)nc2c1OC(C)=O | 6.58 µM | – | – | – |
| O=[N+]([O-])c1cc([N+](=O)[O-])c2cccnc2c1O | 7.14 µM | 0.7154 | – | > 6.25 µM |
| O=C(O)c1cccc2nc(/C=C/c3ccc(Br)cc3)ccc12 | 109 µM | 1.4397 | – | – |
| O=C(O)c1cccc2nc(/C=C/c3ccccc3O)ccc12 | – | 1.255 | 30% | – |
| O=C(O)c1ccc2nc(/C=C/c3cccc(Cl)c3)ccc2c1 | 110 µM | 1.6315 | – | – |
| COC1=CC(=O)c2ccc(C)nc2C1=O | 6.1 µM | 0.0907 | – | 4.26 µM |
| O=C(O)c1ccc(C(=O)O)c2nc(/C=C/c3ccccc3Cl)ccc12 | 114 µM | 1.2047 | – | – |
| O=C(O)c1ccc2nc(/C=C/c3ccc(Cl)cc3)ccc2c1 | 116 µM | 1.6043 | – | – |
| O=C(O)c1cc([N+](=O)[O-])c2ccc(/C=C/c3ccccc3Cl)nc2c1O | 158 µM | – | – | – |
| O=C(O)c1ccc(C(=O)O)c2nc(/C=C/c3cccc(Cl)c3)ccc12 | 114 µM | 1.2163 | – | – |
| O=[N+]([O-])c1cc([N+](=O)[O-])c2ccc(/C=C/c3ccc(Cl)cc3)nc2c1O | 7.14 µM | – | – | – |
| Cc1ccc2c(n1)C(=O)C(NC(=O)/C=C/c1ccccc1)=CC2=O | 2.39 µM | – | – | – |
| O=C(O)c1ccc(C(=O)O)c2nc(/C=C/c3ccc(Cl)cc3)ccc12 | 110 µM | 1.2107 | – | – |
| O=C(O)c1ccc2ccc(/C=C/c3ccccc3O)nc2c1 | – | 1.3678 | 30% | – |
| COc1cccc(/C=C/c2ccc3c(C(=O)O)ccc(C(=O)O)c3n2)c1 | – | 1.1811 | 25% | – |
| CC(=O)NC1=CC(=O)c2ccc(C)nc2C1=O | 1.61 µM | 0.2227 | – | > 6.25 µM |
| COc1ccc(/C=C/c2ccc3c([N+](=O)[O-])cc([N+](=O)[O-])c(O)c3n2)cc1 | 79.1 µM | – | – | – |
| COc1cccc(/C=C/c2ccc3c(C(=O)O)cccc3n2)c1 | 100 µM | 1.2263 | – | – |
| Cc1ccc2c(n1)C(=O)C(NC(=O)CCc1ccccc1)=CC2=O | 1.44 µM | – | – | – |
| Oc1cccc2ccc(/C=C/c3cccc(Cl)c3)nc12 | – | 1.5395 | 15% | – |
| O=C(O)c1ccc2nc(/C=C/c3ccccc3O)ccc2c1 | 51.1 µM | 1.3842 | – | – |
